Shown are actives, neighbours in structure and some others; about 1.9% of the full set was active somewhere.
M5 PAM: positive allosteric modulators of human muscarinic M5 receptor; P08912; CHO-K1 hM5, Fluo-8 calcium, ACh EC20 PAM; 0% = ACh EC20, 100% = ACh EC100; activation, % at 3 µM; 360,000 compounds, 0.3% hits;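 active = activation above the run cutoff, the mean activation of all test compounds plus 3 SD, cut at about 18% in these data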
Target sequence (P08912 whole entry, looked up): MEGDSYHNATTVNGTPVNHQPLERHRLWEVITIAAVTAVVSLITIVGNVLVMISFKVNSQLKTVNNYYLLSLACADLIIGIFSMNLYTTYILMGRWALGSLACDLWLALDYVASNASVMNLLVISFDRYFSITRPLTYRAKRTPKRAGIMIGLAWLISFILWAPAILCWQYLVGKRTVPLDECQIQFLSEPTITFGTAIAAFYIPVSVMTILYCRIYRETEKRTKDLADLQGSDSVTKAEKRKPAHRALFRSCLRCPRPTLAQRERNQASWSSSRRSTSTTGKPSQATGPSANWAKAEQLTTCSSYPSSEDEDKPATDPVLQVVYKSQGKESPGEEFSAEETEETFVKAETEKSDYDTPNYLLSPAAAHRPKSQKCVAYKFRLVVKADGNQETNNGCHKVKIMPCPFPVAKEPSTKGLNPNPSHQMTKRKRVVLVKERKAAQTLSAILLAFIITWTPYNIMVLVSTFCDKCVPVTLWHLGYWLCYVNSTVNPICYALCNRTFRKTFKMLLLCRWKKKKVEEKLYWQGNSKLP
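Replicates: One well per compound, no replicates | System: Human M5 receptor in CHO-K1 cells | Benchmarks: Low control EC20 acetylcholine (0%), high control EC100 acetylcholine (100%) | Probe or stimulus: Acetylcholine, EC20 level | Times: Fluo-8 loading 80 min at 37 °C plus 30 min room temperature | Signal: Intracellular calcium via Fluo-8 fluorescence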
CHRM4 agonist: agonists of human muscarinic M4 receptor (CHRM4). CHO-K1 hM4/Gqi5, Fluo-8 calcium fluorescence; vehicle 0%, full acetylcholine response 100%. activation, % at 3 µM. 360,000 compounds, 0.14% hits;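 active = activation above the run mean over all test wells plus 3 SD, cut at about 32% in these data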;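 also: peak over basal fluorescence ratio per well then scaled between controls; 0% = DMSO wells and 100% = acetylcholine at EC100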
M4 antag: CHRM4 antagonism in calcium assay; P08173; CHO-hM4 cells, ACh EC80, Fluo-8 calcium fluorescence; inhibition, % at 3 µM; 360,000 compounds, 0.73% hits;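 active = inhibition above its plate's cutoff, the mean inhibition of sample wells plus 3 SD, cut at about 27% in these data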;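 also: 0% = acetylcholine EC80 with DMSO and 100% = DMSO without agonist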
M4 PAM: potentiates acetylcholine response at human M4 receptor. P08173. activation, % at 3 µM. 360,000 compounds, 0.4% hits. CHO-K1 hM4/Gqi5, Fluo-8 calcium fluorescence, ACh EC20; 0% = ACh EC20, 100% = maximal ACh. AID 624126;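 active = activation above its plate's cutoff, the mean activation of sample wells plus 3 SD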
M5 antag: CHRM5 antagonism in calcium assay. 360,000 compounds, 0.59% hits. inhibition, % at 3 µM. P08912. CHO-hM5 cells, Fluo-8 calcium fluorescence, ACh EC80. AID 624040;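 active = inhibition above a per-plate cutoff, the mean of that plate's test compounds plus 3 SD, cut at about 27% in these data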;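 also: 0% = acetylcholine EC80 with DMSO and 100% = DMSO without agonist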
M5 ag: agonists of human muscarinic M5 receptor (CHRM5); P08912; CHO-K1 hM5 cells, Fluo-8 calcium fluorescence; 0% DMSO wells, 100% maximal acetylcholine response; activation, % at 3 µM; 360,000 compounds, 0.19% hits;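 active = activation above the run's mean over test compounds plus 3 SD, cut at about 23% in these data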;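 also: signal is peak over basal fluorescence ratio across the kinetic read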
* = called active by the depositor; ! = not confirmed by another sample.

SMILES	M5 PAM	CHRM4 agonist	M4 antag	M4 PAM	M5 antag	M5 ag
COc1cccc(-c2sc3ccccc3c2-c2ccc(OCCN3CCCCC3)cc2)c1	-1	5	34*	9	15	-5
COc1ccc(-n2nc(C(=O)NCC(=O)N3CCC(C(N)=O)CC3)c3ccccc3c2=O)cc1	-4	0	0	0	9	-3
CC(C)(C)n1nnnc1C1c2ccccc2C(=O)N1CCc1c[nH]c2ccccc12 (centres undefined)	-8	7	-28	3	-1	3
CSc1nnc(N(CCC#N)CCC#N)s1	40*	0	-13	1	-4	-4
CCOC(=O)C(C)c1nn(C)c(=O)c2ccccc12 (centres undefined)	-18	5	3	-6	7	-10
CCN(CC)CC#CCC1(O)c2ccccc2-c2ccccc21	-25	1	17	-11	23	-6
CN1CCN(Cc2cccc(Oc3ccc(Cl)cc3)c2)CC1	-16	6	14	-17	35*	-6
CCCCn1c(N)c(N(CC(C)C)C(=O)c2cccc(S(=O)(=O)N3CCCCCC3)c2)c(=O)[nH]c1=O	5	1	-4	9	2	-3
CC(Oc1ccccc1)c1ccnn1S(=O)(=O)c1ccccc1 (centres undefined)	20*	-2	-3	12	1	-15
CN(C)CCOC(c1ccccc1)c1ccccc1	-18	1	32*!	-18	35*	-2
CCCNS(=O)(=O)c1ccc(CCC(=O)Nc2cc(Cl)ccc2Oc2ccccc2)cc1	-19	9	43*	-20	29*	0
CCCNC(=O)N1c2ccccc2Sc2ccccc21	-5	1	0	-9	15	-20
COc1ccc2cc3[n+](cc2c1OC)CCc1cc2c(cc1-3)OCO2	-4	0	41*!	-14	-3	0
COc1ccc(C)cc1S(=O)(=O)N(CC(=O)O)c1ccccc1	3	1	-4	-1	-4	-1
COc1ccc2[nH]c(C(=O)N3CCN(Cc4ccccc4)CC3)cc2c1OC	-9	8	-9	3	-3	6
Cn1c(N/N=C/c2cc3ccccc3nc2Cl)nc2ccccc21	-5	1	6	0	1	0
Cc1ccc(NC(=O)c2cncc(Br)c2)c([N+](=O)[O-])c1	-2	1	-9	23*	-1	0
CCC(C(=O)Nc1ccc(C)cc1)c1ccccc1 (centres undefined)	-2	1	6	-5	7	-2
Cc1cc(CN(C)C(=O)c2cc(COc3ccc4ncccc4c3)on2)on1	-21	12	19	-24	14	8
COc1ccc(CCNC(=O)Nc2cc(F)c(F)cc2Cl)cc1OC	-1	1	1	1	-1	-1
COc1ccc(/C=C(/NC(=O)c2ccco2)C(=O)NCc2ccco2)cc1OC	-7	-2	-10	26*	17	-3
N#Cc1cnn(-c2ccc(F)cc2)c1N	19*	0	2	3	-16	6
CN(C(=O)COc1ccccc1C(=O)NCCOc1ccccc1)c1ccccc1	-19	24	60*	-39	43*	3
CC(C)(C)n1nnnc1C(c1ccccc1)N1CCN(C/C=C/c2ccccc2)CC1 (centres undefined)	-22	1	28*	-15	68*	-7
CCn1cc(CNC(=O)C2CCC(=O)N(Cc3ccccc3F)C2)cn1 (centres undefined)	-4	2	-18	5	8	-4
SMILES	M5 PAM	CHRM4 agonist	M4 antag	M4 PAM	M5 antag	M5 ag
c1ccc(Nc2nc(-c3ccncc3)nc3ccccc23)cc1	-4	0	0	0	1	0
CCS(=O)(=O)c1ccc(O)c(NC(=O)Nc2cccc3ccccc23)c1	-3	0	-2	0	3	-1
CCN(CC)CCCOC(=O)C1(c2ccccc2)CCCC1	-16	1	96*	-22	99*	-11
Cc1ccc(S(=O)(=O)/N=C2/NC(=O)/C(=C/c3cc([N+](=O)[O-])ccc3O)S2)cc1	-18	108*	30*	-26	8	49*
CCOC(=O)c1ccccc1NC(=O)CSc1nnnn1C	3	0	0	19*	-7	-1
CSc1ncc(CN2CCN(CC=C(C)C)C(CCO)C2)cn1 (centres undefined)	-4	1	1	-5	7	-2
Cn1c(=Nc2ccc(N3CCOCC3)cc2)ccc2ccccc21	-21	2	21	-5	39*	-2
Cc1ccc2c(c1)N(CC(=O)N1CCCC1)C(=O)C(C)O2 (centres undefined)	4	0	-3	-2	10	-6
CC(C)CNc1nc(N)c([N+](=O)[O-])c(NCC2CCCO2)n1 (centres undefined)	11	2	1	35*	-6	-1
CC(=O)c1ccc(N2C(=NC(=O)C3CCCCC3)SC3CS(=O)(=O)CC32)cc1 (centres undefined)	2	1	-4	2	2	-2
Cn1cc(Cl)c(C(=O)Nc2nc3ccc([N+](=O)[O-])cc3s2)n1	22*	0	-4	9	14	0
CCC(=O)NC(=S)Nc1cccc(NC(=O)c2ccccc2)c1	-11	3	-6	2	7	-2
C1=C(CCNc2ncnc3c2[nH]c2ccccc23)CCCC1	-14	14	32*	-13	32*	8
Cc1cnc(NC(=O)c2cncc(Br)c2)s1	2	1	-5	20*	-2	-9
Cc1cc(C(=O)OCC(=O)N2CCOCC2)c2ccccc2n1	-5	1	-10	19*	-4	-3
OC(CC#CCN1CCOCC1)(c1ccccc1)c1ccccc1	-6	2	9	-3	4	1
CCC(=O)c1ccccc1OCCCN1CCC(Cc2ccccc2)CC1	-28	24	42*	-18	12	-11
COC(=O)c1cc([N+](=O)[O-])c(C)c(C)n1	-4	-1	-6	3	-1	0
O=C(NNC1CC(=O)N(c2ccc(Br)cc2)C1=O)c1ccco1 (centres undefined)	-5	5	-4	9	5	-2
COc1ccc(NC(=O)CSc2nnc(CN3CCOCC3)n2C)cc1Cl	3	1	-10	9	5	-4
CCOc1ccccc1NC(=O)CCN1CCN(S(=O)(=O)c2ccc(Br)cc2)CC1	-1	6	3	16*	-4	7
CCOC(=O)c1oc2ccc(CNC3CCCCC3)c(Cl)c2c1C	-8	8	55*	-17	-6	-4
CN(C)CCOC(c1ccccc1)c1ccccc1 (tested in a mixture with another compound)	-18	1	37*	-17	53*	-1
